Assay results: ChEMBL document CHEMBL5724801, “EUbOPEN Chemogenomics Library - Multiplex” (2024)
Where “and” joins values, the source holds several entries; their conditions need not be identical. Equal values may be shown once.

Test system: HEK-293T
Assay: Multiplex assay against HEK293T
Format: toxicity, cell-based
Conditions: human
Method in brief: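 Phenotypes for tubulin, mitochondrial mass and membrane permeability are expressed as per cents of healthy-nucleus cells. Cells were stained live at seeding with Hoechst33342, BioTracker Green Microtubule Cytoskeleton Dye, MitoTracker Red and Annexin V Alexa Fluor 680, then imaged after compound addition on a CQ1 microscope at 37°C and 5% CO2. Machine-learning gating in CellPathfinder separated Hoechst high-intensity objects from normal cells, divided normal cells by nuclear state (healthy, pyknosed, fragmented) and divided pyknosed cells into mitotic or apoptotic.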

[1] = 12 h, 1 µM, compound concentration 1 uM
[2] = 12 h, 10 µM, compound concentration 10 uM
[3] = 24 h, 1 µM, compound concentration 1 uM
[4] = 24 h, 10 µM, compound concentration 10 uM
[5] = 48 h, 1 µM, compound concentration 1 uM
[6] = 48 h, 10 µM, compound concentration 10 uM

Q: Which results are given for `COC[C@@H](CC(C)C)NC1=N/C(=C\c2ccc3ncsc3c2)C(=O)N1C`?
A: Population Apoptotic (%) [1]: 13.64% and 37.5%; Population Fragmented Nuclei (%) [1]: 6.45% and 8%; Population Healthy Nuclei (%) [1]: 58.06% and 23.43%; Population Hoechst High Intensity Objects (%) [1]: 0.8% and 0%; Population Membrane Permeable-Phenotype (%) [1]: 0.69% and 2.44%; Population Mitotic Cells (%) [1]: 86.36% and 62.5%; Population Normal (%) [1]: 99.2% and 100%; Population Pyknosed Nuclei (%) [1]: 35.48% and 68.57%; Population Tubulin-Different-Phenotype (%) [1]: 6.94% and 14.63%; Total Cell Count [1]: 250 and 175; Population Apoptotic (%) [2]: 25.51% and 35.09%; Population Fragmented Nuclei (%) [2]: 88.19% and 92.28%; Population Healthy Nuclei (%) [2]: 3.54% and 1.77%; Population Hoechst High Intensity Objects (%) [2]: 4.51% and 10.38%; Population Membrane Permeable-Phenotype (%) [2]: 0% and 5.88%; Population Mitochondria Different-Phenotype (%) [2]: 0%; Population Mitotic Cells (%) [2]: 74.49% and 64.91%; Population Normal (%) [2]: 95.49% and 89.62%; Population Pyknosed Nuclei (%) [2]: 8.27% and 5.95%; Population Tubulin-Different-Phenotype (%) [2]: 16.67% and 5.88%; Total Cell Count [2]: 1241 and 1069; Population Apoptotic (%) [3]: 46.3% and 34.07%; Population Fragmented Nuclei (%) [3]: 6.23% and 6.63%; Population Healthy Nuclei (%) [3]: 76.07% and 38.55%; Population Hoechst High Intensity Objects (%) [3]: 2.87% and 1.19%; Population Membrane Permeable-Phenotype (%) [3]: 0.43% and 1.56%; Population Mitochondria Different-Phenotype (%) [3]: 19.83% and 7.81%; Population Mitotic Cells (%) [3]: 53.7% and 65.93%; Population Normal (%) [3]: 97.13% and 98.81%; Population Tubulin-Different-Phenotype (%) [3]: 19.4% and 12.5%; Total Cell Count [3]: 314 and 168; Population Apoptotic (%) [4]: 41.88% and 34.04%; Population Fragmented Nuclei (%) [4]: 84.82% and 94.42%; Population Healthy Nuclei (%) [4]: 4.67% and 1.42%; Population Hoechst High Intensity Objects (%) [4]: 5.28% and 8.58%; Population Membrane Permeable-Phenotype (%) [4]: 9.62% and 0%; Population Mitochondria Different-Phenotype (%) [4]: 5.77% and 0%; Population Mitotic Cells (%) [4]: 58.12% and 65.96%; Population Normal (%) [4]: 94.72% and 91.42%; Population Pyknosed Nuclei (%) [4]: 10.51% and 4.16%; Population Tubulin-Different-Phenotype (%) [4]: 15.38% and 0%; Total Cell Count [4]: 1175 and 1236; Population Apoptotic (%) [5]: 43.33% and 39.58%; Population Fragmented Nuclei (%) [5]: 10.02% and 10.37%; Population Healthy Nuclei (%) [5]: 83.97% and 54.07%; Population Hoechst High Intensity Objects (%) [5]: 2.16% and 8.16%; Population Membrane Permeable-Phenotype (%) [5]: 3.34% and 1.37%; Population Mitochondria Different-Phenotype (%) [5]: 36.28% and 26.03%; Population Mitotic Cells (%) [5]: 56.67% and 60.42%; Population Normal (%) [5]: 97.84% and 91.84%; Population Fragmented Nuclei (%) [6]: 90.84% and 92.95%; Population Healthy Nuclei (%) [6]: 2.22% and 3.18%; Population Hoechst High Intensity Objects (%) [6]: 6.5% and 11.42%; Population Membrane Permeable-Phenotype (%) [6]: 6.67% and 0%; Population Mitochondria Different-Phenotype (%) [6]: 23.33% and 0%; Population Normal (%) [6]: 93.5% and 88.58%; Population Pyknosed Nuclei (%) [6]: 6.95% and 3.87%; Population Tubulin-Different-Phenotype (%) [6]: 10% and 2.38%; Total Cell Count [6]: 1447 and 1489

Q: What does the source list for `COc1cc2nc(N3CCN(C(=O)COc4c(OC)cccc4C(C)C)CC3)nc(N)c2cc1OC.Cl.Cl`?
A: Population Apoptotic (%) [1]: 35% and 46%; Population Fragmented Nuclei (%) [1]: 12% and 8%; Population Healthy Nuclei (%) [1]: 77% and 81%; Population Hoechst High Intensity Objects (%) [1]: 5% and 4%; Population Membrane Permeable-Phenotype (%) [1]: 0%; Population Mitochondria Different-Phenotype (%) [1]: 48% and 58%; Population Mitotic Cells (%) [1]: 64% and 53%; Population Normal (%) [1]: 94% and 95%; Population Pyknosed Nuclei (%) [1]: 9%; Population Tubulin-Different-Phenotype (%) [1]: 23% and 18%; Total Cell Count [1]: 402 and 365; Population Apoptotic (%) [2]: 52% and 57%; Population Fragmented Nuclei (%) [2]: 13% and 14%; Population Healthy Nuclei (%) [2]: 69% and 67%; Population Hoechst High Intensity Objects (%) [2]: 25% and 18%; Population Membrane Permeable-Phenotype (%) [2]: 1% and 3%; Population Mitochondria Different-Phenotype (%) [2]: 74% and 66%; Population Mitotic Cells (%) [2]: 48% and 42%; Population Normal (%) [2]: 74% and 81%; Population Pyknosed Nuclei (%) [2]: 17% and 18%; Population Tubulin-Different-Phenotype (%) [2]: 81% and 66%; Total Cell Count [2]: 386 and 286; Population Apoptotic (%) [3]: 35% and 42%; Population Fragmented Nuclei (%) [3]: 11% and 8%; Population Healthy Nuclei (%) [3]: 77% and 84%; Population Hoechst High Intensity Objects (%) [3]: 5% and 2%; Population Membrane Permeable-Phenotype (%) [3]: 0%; Population Mitochondria Different-Phenotype (%) [3]: 27% and 44%; Population Mitotic Cells (%) [3]: 64% and 57%; Population Normal (%) [3]: 95% and 97%; Population Pyknosed Nuclei (%) [3]: 10% and 7%; Population Tubulin-Different-Phenotype (%) [3]: 19% and 16%; Total Cell Count [3]: 540 and 472; Population Apoptotic (%) [4]: 42% and 51%; Population Fragmented Nuclei (%) [4]: 14% and 13%; Population Healthy Nuclei (%) [4]: 64% and 59%; Population Hoechst High Intensity Objects (%) [4]: 29% and 39%; Population Membrane Permeable-Phenotype (%) [4]: 2%; Population Mitochondria Different-Phenotype (%) [4]: 68% and 72%; Population Mitotic Cells (%) [4]: 57% and 48%; Population Normal (%) [4]: 70% and 60%; Population Pyknosed Nuclei (%) [4]: 21% and 27%; Population Tubulin-Different-Phenotype (%) [4]: 69% and 63%; Total Cell Count [4]: 498 and 286; Population Apoptotic (%) [5]: 28% and 11%; Population Fragmented Nuclei (%) [5]: 16% and 15%; Population Healthy Nuclei (%) [5]: 76% and 78%; Population Hoechst High Intensity Objects (%) [5]: 2% and 3%; Population Membrane Permeable-Phenotype (%) [5]: 1% and 0%; Population Mitochondria Different-Phenotype (%) [5]: 18%; Population Mitotic Cells (%) [5]: 71% and 88%; Population Normal (%) [5]: 97% and 96%; Population Pyknosed Nuclei (%) [5]: 6%; Population Tubulin-Different-Phenotype (%) [5]: 11% and 12%; Total Cell Count [5]: 930 and 737; Population Apoptotic (%) [6]: 31% and 30%; Population Fragmented Nuclei (%) [6]: 18% and 17%; Population Healthy Nuclei (%) [6]: 56% and 59%; Population Hoechst High Intensity Objects (%) [6]: 41% and 46%; Population Membrane Permeable-Phenotype (%) [6]: 3% and 1%; Population Mitochondria Different-Phenotype (%) [6]: 48% and 49%; Population Mitotic Cells (%) [6]: 68% and 69%; Population Normal (%) [6]: 58% and 53%; Population Pyknosed Nuclei (%) [6]: 25% and 23%; Population Tubulin-Different-Phenotype (%) [6]: 56% and 38%; Total Cell Count [6]: 660 and 430
